Reference: ChEMBL document CHEMBL1129598, “Design, synthesis, and in vitro evaluation of cyclic nitrones as free radical traps for the treatment of stroke” (J Med Chem, 1996)

What was measured:
[1] = lipophilicity of the compound.; type: physicochemical; details: reversed-phase HPLC
Procedure, shortened: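 Lipophilicity was measured by reversed-phase HPLC as log k′_w. Samples at 0.5 mg/mL in MeOH were run on a C18 column (15 cm × 4.6 mm, 5 µm). Elution used 32–62% MeOH in pH 7.4 phosphate buffer, at three MeOH levels per compound.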

[2] = In vitro inhibition of oxidation of soybean phosphatidylcholine liposomes using lipid peroxidation assay.; type: functional, Glycine max
Procedure, shortened: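 Soybean phosphatidylcholine liposomes were oxidised with an Fe²⁺/Fe³⁺ mixture to start peroxidation, with test agent present, and oxidation products were then analysed. A reference cyclic nitrone was run as an internal standard in each experiment. Runs were rejected if its value deviated by more than 15% from its established value.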

| Log K'W [1] | IC50 [2] | Structure (SMILES) |
| --- | --- | --- |
| 1.57 | 1590 µM | CC1(C)Cc2sccc2C=[N+]1[O-] |
| 1.82 | 66 µM | Cc1cc2c(c(C)c1O)CC(C)(C)[N+]([O-])=C2 |
| 1.98 | 1090 µM | COc1cccc2c1C=[N+]([O-])C2(C)C |
| 1.61 | 1360 µM | CC1(C)c2ccccc2C=[N+]1[O-] |
| 1.65 | 1240 µM | [O-][N+]1=Cc2ccccc2CC12CCOCC2 |
| 1.9 | 1670 µM | CC1(C)Cc2ccccc2C=[N+]1[O-] |
| – | 14300 µM | CC(C)(C)/[N+]([O-])=C/c1ccccc1 |
| 0.68 | 810 µM | CC1(C)c2cc(O)ccc2C=[N+]1[O-] |
| 1.47 | 1720 µM | CC1(C)Cc2ccsc2C=[N+]1[O-] |
| 2.29 | 22 µM | Cc1cc2c(c(C)c1O)CCC(C)(C)[N+]([O-])=C2 |
| 2.99 | 730 µM | [O-][N+]1=Cc2ccccc2CCC12CCCCC2 |
| 2.69 | 69 µM | CC1(C)Cc2ccc3ccccc3c2C=[N+]1[O-] |
| 1.98 | 310 µM | [O-][N+]1=Cc2ccccc2CCC12CCOCC2 |
| 2.67 | 100 µM | CC1(C)Cc2c(ccc3ccccc23)C=[N+]1[O-] |
| 1.16 | 1070 µM | CC1(C)Cc2ccoc2C=[N+]1[O-] |
| 1.75 | 910 µM | COc1ccc2c(c1)C(C)(C)[N+]([O-])=C2 |
